Measurements from ChEMBL document CHEMBL4028864 (J Med Chem, 2017).
Calls of active or inactive are those of the source. The calls are words filed in the database; no cut-off is given here.

Key:
Histone deacetylase 9 = Histone deacetylase 9 (Homo sapiens, UniProt Q9UKV0); test: Inhibition of HDAC9 (unknown origin) at 10 uM in presence of ATP relative to control
In short: (§1)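 HDAC enzyme inhibition was run by a contract laboratory.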

[1] = biological target: Inhibitor of nuclear factor kappa-B kinase subunit beta (Homo sapiens) (UniProt O14920); test: Inhibition of wild type human IKKbeta (M1 to S756 residues) expressed in mammalian cells assessed as residual activity at 1 uM by KINOMEscan assay relative to control; type: cell-based
Chain of Inhibitor of nuclear factor kappa-B kinase subunit beta (Homo sapiens) (O14920 whole entry, the tested form may be a part): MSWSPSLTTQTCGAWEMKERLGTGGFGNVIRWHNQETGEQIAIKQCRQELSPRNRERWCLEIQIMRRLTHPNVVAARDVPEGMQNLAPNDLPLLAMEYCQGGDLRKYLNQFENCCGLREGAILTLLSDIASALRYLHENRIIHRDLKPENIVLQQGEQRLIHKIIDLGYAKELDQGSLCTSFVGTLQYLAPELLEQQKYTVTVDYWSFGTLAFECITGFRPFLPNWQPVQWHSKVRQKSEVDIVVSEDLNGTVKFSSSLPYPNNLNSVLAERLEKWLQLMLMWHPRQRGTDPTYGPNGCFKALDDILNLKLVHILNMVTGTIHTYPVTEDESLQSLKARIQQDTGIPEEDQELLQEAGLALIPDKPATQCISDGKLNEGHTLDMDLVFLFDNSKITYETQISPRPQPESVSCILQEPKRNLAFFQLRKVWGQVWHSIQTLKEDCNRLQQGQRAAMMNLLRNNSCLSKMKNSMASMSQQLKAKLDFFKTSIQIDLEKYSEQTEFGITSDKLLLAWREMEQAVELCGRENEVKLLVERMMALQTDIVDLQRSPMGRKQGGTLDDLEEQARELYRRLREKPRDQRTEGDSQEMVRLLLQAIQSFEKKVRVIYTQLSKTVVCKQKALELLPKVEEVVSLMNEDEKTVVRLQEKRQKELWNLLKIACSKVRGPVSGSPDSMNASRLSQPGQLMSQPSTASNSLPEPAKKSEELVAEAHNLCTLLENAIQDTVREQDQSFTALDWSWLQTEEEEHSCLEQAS

[2] = biological target: Non-receptor tyrosine-protein kinase TYK2 (Homo sapiens, UniProt P29597); test: Inhibition of wild type human TYK2 (V877 to C1187 residues) expressed in mammalian cells assessed as residual activity at 1 uM by KINOMEscan assay relative to control; type: cell-based
Chain of Non-receptor tyrosine-protein kinase TYK2 (P29597 whole entry, the tested form may be a part): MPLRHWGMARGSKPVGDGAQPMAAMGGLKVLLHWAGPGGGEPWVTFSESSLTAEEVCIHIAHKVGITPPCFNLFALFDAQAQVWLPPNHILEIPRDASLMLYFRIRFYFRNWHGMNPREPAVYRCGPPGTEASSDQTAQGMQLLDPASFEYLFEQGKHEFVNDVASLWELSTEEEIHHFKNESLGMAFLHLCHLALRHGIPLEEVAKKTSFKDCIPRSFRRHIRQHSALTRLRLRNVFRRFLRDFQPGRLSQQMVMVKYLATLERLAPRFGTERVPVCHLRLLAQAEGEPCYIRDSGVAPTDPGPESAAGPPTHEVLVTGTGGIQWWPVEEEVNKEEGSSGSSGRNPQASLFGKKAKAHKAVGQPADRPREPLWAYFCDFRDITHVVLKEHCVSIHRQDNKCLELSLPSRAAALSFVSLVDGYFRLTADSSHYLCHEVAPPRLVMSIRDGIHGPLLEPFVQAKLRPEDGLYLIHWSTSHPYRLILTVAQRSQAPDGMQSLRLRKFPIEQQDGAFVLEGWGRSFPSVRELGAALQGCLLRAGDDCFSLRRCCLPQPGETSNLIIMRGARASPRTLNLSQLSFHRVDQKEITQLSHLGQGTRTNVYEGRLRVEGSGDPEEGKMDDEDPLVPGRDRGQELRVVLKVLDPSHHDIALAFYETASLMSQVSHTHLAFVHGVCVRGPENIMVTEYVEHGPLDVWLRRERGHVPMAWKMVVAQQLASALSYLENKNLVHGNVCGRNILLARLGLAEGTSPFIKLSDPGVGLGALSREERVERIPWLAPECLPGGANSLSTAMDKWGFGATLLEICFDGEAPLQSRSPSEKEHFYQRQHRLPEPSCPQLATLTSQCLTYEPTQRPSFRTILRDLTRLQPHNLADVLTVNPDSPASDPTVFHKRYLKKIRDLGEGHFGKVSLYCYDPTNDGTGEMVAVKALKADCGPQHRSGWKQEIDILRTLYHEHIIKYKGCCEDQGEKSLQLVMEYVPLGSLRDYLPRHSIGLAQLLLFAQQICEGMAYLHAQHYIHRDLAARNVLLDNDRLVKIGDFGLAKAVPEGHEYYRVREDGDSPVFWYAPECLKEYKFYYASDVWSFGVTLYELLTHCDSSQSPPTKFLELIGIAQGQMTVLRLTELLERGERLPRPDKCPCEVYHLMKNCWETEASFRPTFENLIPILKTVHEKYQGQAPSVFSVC

cells [3] = type: functional, cell-based; conditions: Homo sapiens, NKYS, 48 h
[4] = AUC (0 to infinity) in Wistar rat at 1 mg/kg, iv by LC-MS/MS analysis; type: ADME, organism-based; parameters: dose 1 mg/kg, time infinity, route intravenous; conditions: in vivo
In short: (§2)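 Wistar rats given a single 1 mg/kg iv dose. Plasma concentration–time profiles were plotted as mean ± SEM and sampled through 24 h postdose. Values were taken from the iv profile.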

KMS-12-BM = test: cells; type: functional, cell-based; conditions: Homo sapiens, 48 h
cells [5] = type: ADME, cell-based; conditions: Homo sapiens, AC10, 24 h
Jurkat = test: cells; type: functional, cell-based; conditions: Homo sapiens
Plasma = test: Drug uptake in Wistar rat plasma at 5 mg/kg, po administered via gavage or 1 mg/kg, iv up to 2 hrs by LC-MS/MS analysis; type: ADME, organism-based; conditions: in vivo
In short: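 Wistar rats dosed once at 5 mg/kg po or 1 mg/kg iv. Plasma levels were followed as mean ± SEM over 24 h postdose and checked against the limit of quantitation at each time point.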

[6] = biological target: T1, Tyrosine-protein kinase JAK3 (Homo sapiens, UniProt P52333); test: Inhibition of human JAK3 using GEEEEYFELVKKKK as substrate in presence of [gamma-33P]-ATP
T1 sequence (P52333 whole entry): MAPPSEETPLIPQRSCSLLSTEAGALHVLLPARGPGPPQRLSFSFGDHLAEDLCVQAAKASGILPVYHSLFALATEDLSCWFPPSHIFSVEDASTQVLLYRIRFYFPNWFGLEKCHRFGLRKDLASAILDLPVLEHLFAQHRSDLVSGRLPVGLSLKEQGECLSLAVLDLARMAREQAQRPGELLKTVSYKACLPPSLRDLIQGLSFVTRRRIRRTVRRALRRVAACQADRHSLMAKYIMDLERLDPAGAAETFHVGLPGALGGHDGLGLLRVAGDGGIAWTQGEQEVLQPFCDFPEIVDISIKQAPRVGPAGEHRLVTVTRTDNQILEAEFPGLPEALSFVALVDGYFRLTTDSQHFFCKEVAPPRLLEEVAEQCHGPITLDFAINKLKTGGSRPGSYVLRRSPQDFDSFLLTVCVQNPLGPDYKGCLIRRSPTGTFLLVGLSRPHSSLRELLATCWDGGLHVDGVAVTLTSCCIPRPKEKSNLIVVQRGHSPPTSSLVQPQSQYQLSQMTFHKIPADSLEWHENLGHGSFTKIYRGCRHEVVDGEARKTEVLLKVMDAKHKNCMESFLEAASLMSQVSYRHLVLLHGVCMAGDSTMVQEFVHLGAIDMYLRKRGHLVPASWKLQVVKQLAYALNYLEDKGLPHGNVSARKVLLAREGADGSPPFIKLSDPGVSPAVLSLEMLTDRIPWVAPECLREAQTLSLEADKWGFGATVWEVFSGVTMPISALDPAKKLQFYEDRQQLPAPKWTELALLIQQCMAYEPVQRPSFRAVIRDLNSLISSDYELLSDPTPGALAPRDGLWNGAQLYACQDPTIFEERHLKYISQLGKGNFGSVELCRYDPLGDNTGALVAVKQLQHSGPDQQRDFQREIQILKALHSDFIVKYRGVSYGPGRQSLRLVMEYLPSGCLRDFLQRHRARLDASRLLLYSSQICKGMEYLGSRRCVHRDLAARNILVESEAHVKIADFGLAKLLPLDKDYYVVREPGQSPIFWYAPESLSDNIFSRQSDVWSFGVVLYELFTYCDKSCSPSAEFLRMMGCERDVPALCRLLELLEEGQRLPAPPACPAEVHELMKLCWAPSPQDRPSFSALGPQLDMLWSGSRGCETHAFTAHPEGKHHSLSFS
In short: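 Kinase inhibition was tested by radiometric "Hotspot" profiling at a contract laboratory with 10 μM ATP.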

KG-1 = test: cells; type: functional, cell-based; conditions: Homo sapiens, KG-1, 48 h
MV4-11 = test: cells; type: functional, cell-based; conditions: Homo sapiens, MV4-11, 48 h
[7] = biological target: Protein deacetylase HDAC6 (Homo sapiens) (UniProt Q9UBN7); test: Inhibition of HDAC6 in human MOLM14 cells assessed as increase in acetylated tubulin level up to 3 uM after 16 hrs by immunoblotting analysis; type: cell-based
Chain of Protein deacetylase HDAC6 (Homo sapiens) (Q9UBN7 whole entry): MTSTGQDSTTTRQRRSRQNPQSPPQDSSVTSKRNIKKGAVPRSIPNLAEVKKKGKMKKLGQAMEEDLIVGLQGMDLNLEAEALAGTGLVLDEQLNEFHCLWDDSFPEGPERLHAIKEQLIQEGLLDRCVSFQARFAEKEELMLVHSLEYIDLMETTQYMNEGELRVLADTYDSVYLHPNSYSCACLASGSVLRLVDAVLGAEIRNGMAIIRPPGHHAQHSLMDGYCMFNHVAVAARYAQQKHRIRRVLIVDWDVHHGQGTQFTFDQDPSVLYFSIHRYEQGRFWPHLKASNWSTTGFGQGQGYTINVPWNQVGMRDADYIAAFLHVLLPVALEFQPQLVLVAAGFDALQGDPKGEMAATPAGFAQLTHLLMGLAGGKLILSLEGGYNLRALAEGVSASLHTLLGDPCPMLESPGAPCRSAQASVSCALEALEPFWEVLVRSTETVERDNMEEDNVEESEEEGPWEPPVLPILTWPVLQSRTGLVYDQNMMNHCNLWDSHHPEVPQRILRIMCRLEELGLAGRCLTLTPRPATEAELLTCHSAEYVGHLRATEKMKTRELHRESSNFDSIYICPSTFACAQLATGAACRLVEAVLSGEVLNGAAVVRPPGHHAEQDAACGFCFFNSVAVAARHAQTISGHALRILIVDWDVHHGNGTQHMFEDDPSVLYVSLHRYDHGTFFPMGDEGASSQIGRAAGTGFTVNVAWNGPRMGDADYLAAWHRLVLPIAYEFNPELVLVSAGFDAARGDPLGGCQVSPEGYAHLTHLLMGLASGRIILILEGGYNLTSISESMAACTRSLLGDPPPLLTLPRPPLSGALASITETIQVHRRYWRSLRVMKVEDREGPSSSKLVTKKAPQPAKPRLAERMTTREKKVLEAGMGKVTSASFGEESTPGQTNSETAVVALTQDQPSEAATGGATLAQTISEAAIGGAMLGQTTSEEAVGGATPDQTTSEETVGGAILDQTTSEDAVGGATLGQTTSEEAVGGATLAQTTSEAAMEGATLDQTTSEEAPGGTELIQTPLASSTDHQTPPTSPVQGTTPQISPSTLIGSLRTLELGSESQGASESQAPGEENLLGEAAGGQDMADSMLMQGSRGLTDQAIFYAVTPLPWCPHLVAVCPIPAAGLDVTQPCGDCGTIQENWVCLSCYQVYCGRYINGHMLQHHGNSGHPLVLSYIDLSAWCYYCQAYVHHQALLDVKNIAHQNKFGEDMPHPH
In short: (§3)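 KMS-12-BM and MOLM-14 cells were treated for 16 h and then lysed. Acetylated tubulin was detected by immunoblotting, and membranes were reprobed for total tubulin as loading control.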

HL-60 = test: Antiproliferative activity against human HL60 cells; type: functional, cell-based
[8] = biological target: T1, Tyrosine-protein kinase JAK3; test: Inhibition of wild type human JAK3 (I781 to S1124 residues) expressed in mammalian cells assessed as residual activity at 1 uM by KINOMEscan assay relative to control; type: cell-based; conditions: read-out: Activity
[9] = Clearance in Wistar rat at 1 mg/kg, iv by LC-MS/MS analysis; type: ADME, organism-based; conditions: in vivo; in short: as §2
[10] = biological target: Polyamine deacetylase HDAC10 (Homo sapiens, UniProt Q969S8); test: Inhibition of human HDAC10 using fluorogenic peptide from p53 residues 379 to 382 as substrate in presence of ATP; in short: as §1
Chain of Polyamine deacetylase HDAC10 (Q969S8 whole entry, the tested form may be a part): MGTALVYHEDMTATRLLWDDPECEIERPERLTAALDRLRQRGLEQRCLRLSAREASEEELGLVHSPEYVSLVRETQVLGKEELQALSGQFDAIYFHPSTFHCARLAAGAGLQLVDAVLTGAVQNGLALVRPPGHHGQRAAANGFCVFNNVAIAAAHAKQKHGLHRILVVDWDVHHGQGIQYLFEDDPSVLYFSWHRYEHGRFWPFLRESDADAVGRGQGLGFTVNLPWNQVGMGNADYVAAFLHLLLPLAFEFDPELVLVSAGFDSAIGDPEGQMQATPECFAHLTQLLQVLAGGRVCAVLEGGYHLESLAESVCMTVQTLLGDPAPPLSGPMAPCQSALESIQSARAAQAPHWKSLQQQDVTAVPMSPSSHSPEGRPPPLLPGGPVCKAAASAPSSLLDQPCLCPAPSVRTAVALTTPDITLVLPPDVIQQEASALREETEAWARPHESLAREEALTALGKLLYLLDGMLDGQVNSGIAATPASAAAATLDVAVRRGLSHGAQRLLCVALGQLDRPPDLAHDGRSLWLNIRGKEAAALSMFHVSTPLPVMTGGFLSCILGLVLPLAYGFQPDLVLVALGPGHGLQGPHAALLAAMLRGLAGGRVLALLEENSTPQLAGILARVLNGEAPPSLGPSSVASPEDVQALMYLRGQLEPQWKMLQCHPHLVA

[11] = biological target: Protein deacetylase HDAC6 (Homo sapiens) (UniProt Q9UBN7); test: Inhibition of HDAC6 in human KMS-12-BM cells assessed as increase in acetylated tubulin level up to 6 uM after 16 hrs by immunoblotting analysis; type: cell-based; in short: as §3
cells [12] = type: functional, cell-based; conditions: Homo sapiens, KHYG, 48 h
HEL 92.1.7 = test: cells; type: functional, cell-based; conditions: Homo sapiens, HEL 92.1.7, 36 h
[13] = AUC (0 to infinity) in Wistar rat at 5 mg/kg, po administered via gavage by LC-MS/MS analysis; type: ADME, organism-based; parameters: dose 5 mg/kg, time infinity, route oral; conditions: in vivo
In short: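 Wistar rats given a single 5 mg/kg oral dose. Plasma concentration–time profiles were plotted as mean ± SEM and sampled through 24 h postdose.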

MCF7 = test: cells; type: functional, cell-based; conditions: Homo sapiens, MCF7, 72 h
[14] = biological target: Tyrosine-protein kinase JAK2 (Homo sapiens, UniProt O60674); test: Inhibition of human JAK2 using poly[Glu:Tyr] as substrate in presence of [gamma-33P]-ATP

Chain of Histone deacetylase 9 (Q9UKV0 whole entry): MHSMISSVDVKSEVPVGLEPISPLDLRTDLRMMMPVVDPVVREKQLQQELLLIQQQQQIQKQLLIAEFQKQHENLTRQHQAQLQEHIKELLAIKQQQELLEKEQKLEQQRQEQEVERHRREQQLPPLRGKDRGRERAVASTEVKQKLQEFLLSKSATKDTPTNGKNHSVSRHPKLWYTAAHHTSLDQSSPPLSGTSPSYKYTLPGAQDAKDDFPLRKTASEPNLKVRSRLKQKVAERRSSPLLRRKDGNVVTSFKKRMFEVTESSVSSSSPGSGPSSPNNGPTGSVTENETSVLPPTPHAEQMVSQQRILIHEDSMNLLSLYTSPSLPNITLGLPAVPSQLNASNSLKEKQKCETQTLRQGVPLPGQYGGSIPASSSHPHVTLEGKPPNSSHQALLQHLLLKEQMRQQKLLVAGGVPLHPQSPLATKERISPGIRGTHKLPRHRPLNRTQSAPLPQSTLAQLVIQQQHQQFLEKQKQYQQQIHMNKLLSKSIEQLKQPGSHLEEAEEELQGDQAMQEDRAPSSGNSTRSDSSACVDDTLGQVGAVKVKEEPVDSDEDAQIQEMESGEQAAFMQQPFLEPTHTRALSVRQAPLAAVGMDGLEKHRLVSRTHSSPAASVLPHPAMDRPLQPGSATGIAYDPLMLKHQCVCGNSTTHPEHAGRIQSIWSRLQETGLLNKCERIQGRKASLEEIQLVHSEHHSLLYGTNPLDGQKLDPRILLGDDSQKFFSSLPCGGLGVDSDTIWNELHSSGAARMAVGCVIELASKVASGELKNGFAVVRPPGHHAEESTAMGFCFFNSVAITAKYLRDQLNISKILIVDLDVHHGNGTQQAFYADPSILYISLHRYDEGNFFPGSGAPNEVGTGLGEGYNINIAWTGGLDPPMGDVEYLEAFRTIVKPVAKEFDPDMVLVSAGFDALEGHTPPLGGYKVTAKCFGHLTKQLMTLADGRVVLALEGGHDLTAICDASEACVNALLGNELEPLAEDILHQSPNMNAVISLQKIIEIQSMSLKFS

inhibition (Histone deacetylase 9): 30%
Activity [1]: 30%
Activity [2]: 3.3%
IC50 (cells [3]): 450 nM
AUC(0-inf) [4]: 175 ng·h/mL
IC50 (KMS-12-BM): 2020 nM
IC50 (cells [5]): > 100000 nM
IC50 (Jurkat): 470 nM
Drug uptake (Plasma): Active
IC50 [6]: 569 nM
IC50 (KG-1): 150 nM
IC50 (MV4-11): 460 nM
inhibition [7]: Active
IC50 (HL-60): 7360 nM
activity at 1 µM [8]: 0.75%
clearance [9]: 95.1 mL/min/kg
IC50 [10]: 19 nM
inhibition [11]: Active
IC50 (cells [12]): 570 nM
IC50 (HEL 92.1.7): 1330 nM
AUC(0-inf) [13]: 12.3 ng·h/mL
IC50 (MCF7): 840 nM
IC50 [14]: 75 nM
Compound: O=C(CCCCCCn1cc(-c2ncnc3[nH]ccc23)cn1)NO
